The results in this text go back to ChEMBL document CHEMBL1136623, “Cytotoxic activity of 6-alkynyl- and 6-alkenylpurines” (Bioorg Med Chem Lett, 2003).

Molecules are shown by their SMILES. In brackets after ≈: the same amount, converted by molar mass.

Experiment [1] has as its system K562. In words: Percent inhibition of [3H]-thymidine incorporation was determined in human chronic myelogenous leukemic K-562 cell line at 10 ug/mL after 48 hr. The class given is functional. The essentials: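 Single-concentration screen. K-562 cells in log growth seeded at 2×10^4 cells/mL in supplemented RPMI 1640 and exposed 48 h to purine at 10 µg/mL, final DMSO 0.05%. Followed by a 2 h [3H]-thymidine pulse (1 µCi/well), harvest onto fiberglass filters, and scintillation count. Reported as percent inhibition of incorporation.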

Experiment [2] deals with K562. In words: Inhibitory concentration required against human chronic myelogenous leukemic K-562 cell line after 48h, using [3H]thymidine incorporation assay. The class given is functional, cell-based. The method, boiled down: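 Logarithmically growing K-562 cells seeded at 2×10^4 cells/mL in RPMI 1640 with supplements. Exposed 48 h to purines at 10 to 0.078 µg/mL, final DMSO 0.05% (vol/vol). Pulsed 2 h with 1 µCi/well [3H]-thymidine, harvested onto fiberglass filters, and cell-associated radioactivity counted. IC50 taken as the concentration inhibiting incorporation by 50%.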

Experiment [3] has as its system K562. The experiment in a line: Inhibitory concentration required against human chronic myelogenous leukemic K-562 cell line after 5h, using [3H]thymidine incorporation assay. The class given is functional, cell-based. The essentials: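 K-562 cells in log-phase growth seeded at 4×10^4 cells/mL in supplemented RPMI 1640. Purines at 10 to 0.078 µg/mL for 5 h, final DMSO 0.05% (vol/vol). Then a 2 h pulse of 1 µCi/well [3H]-thymidine, filter harvest, and counting of cell-bound radioactivity. IC50 is the concentration giving 50% inhibition of incorporation.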
(In general: Dividing cells build labelled thymidine or BrdU into new DNA.)

A word on the inhibition: it is how much of the control response was suppressed. With `C/C(=C\C=C\c1[nH]cnc2ncnc1-2)CO`, testing at 10 µg/mL in the experiment on K562 [1] gave an inhibition of 6%.

In turn, `Nc1nc(/C=C/c2ccccc2)c2[nH]cnc2n1` displayed an inhibition at 10 µg/mL with K562 [1] of 2%. In the case of `C(=C\c1ncnc2c1ncn2C1CCOCC1)/c1ccccc1`, the inhibition at 10 µg/mL with K562 [1] was determined as 66%. As to `CC(C)=CC#Cc1[nH]cnc2ncnc1-2`, in the experiment with K562 [1], the inhibition at 10 µg/mL was 30%. The IC50 is the concentration that inhibits the measured activity by half. Lower therefore signals greater potency. With `C=Cc1ncnc2ncn(Cc3ccccc3)c12`, the inhibition at 10 µg/mL in the experiment on K562 [1] worked out at 100%. The IC50 was determined as 0.5 µg/mL (≈ 2.12 µM) in the experiment on K562 [2] and 1.4 µg/mL (≈ 5.93 µM) in the experiment with K562 [3]. With `C(=C\c1ncnc2c1ncn2C1CCOCC1)/c1cccs1`, in the experiment with K562 [1], the inhibition at 10 µg/mL was 65%.

Regarding `C(=C\c1[nH]cnc2ncnc1-2)/c1ccsc1`, in the experiment with K562 [1], testing at 10 µg/mL gave an inhibition of 32%. With `COC(=O)/C(C)=C/C=C/c1[nH]cnc2ncnc1-2`, the inhibition at 10 µg/mL with K562 [1] turned out to be 20%. Take `C(=C\c1ncnc2c1ncn2C1CCOCC1)/c1ccsc1`: in the experiment on K562 [1], testing at 10 µg/mL gave an inhibition of 58%.

Regarding `C(=C\c1ncnc2c1ncn2C1CCOCC1)/c1ccco1`, the inhibition at 10 µg/mL in the experiment on K562 [1] was found to be 35%. For the compound `COc1ccc(/C=C/c2[nH]cnc3ncnc2-3)cc1`, at 10 µg/mL the inhibition in the experiment with K562 [1] was 54%.

In the experiment on K562 [1], `Clc1nc2c(C#Cc3ccccc3)ncnc2n1C1CCOCC1` returned an inhibition at 10 µg/mL of 85%. Also, the IC50 is 6.1 µg/mL (≈ 18 µM) in the experiment with K562 [2] and 7 µg/mL (≈ 20.7 µM) with K562 [3]. `C(=C\c1[nH]cnc2ncnc1-2)/c1ccccc1` showed an inhibition at 10 µg/mL in the experiment on K562 [1] of 28%. For `C/C(=C\C=C\c1ncnc2c1ncn2C1CCOCC1)CO`, at 10 µg/mL the inhibition in the experiment on K562 [1] was 27%. Still for that read-out and setting: the result for `C(=C\c1[nH]cnc2ncnc1-2)/c1ccco1` reads 24%; that for `COc1ccc(/C=C/c2ncnc3c2ncn3C2CCOCC2)cc1`, 58%.

`Clc1nc(C#Cc2ccccc2)c2ncn(Cc3ccccc3)c2n1` gave an inhibition at 10 µg/mL in the experiment with K562 [1] of 100%. Moreover, the figures for the IC50 in the experiment with K562 [2] and with K562 [3] were 0.12 µg/mL (≈ 0.348 µM) and 0.8 µg/mL (≈ 2.32 µM), respectively. Compound `Clc1nc(/C=C/c2ccccc2)c2ncn(Cc3ccccc3)c2n1` registered an inhibition at 10 µg/mL in the experiment with K562 [1] of 99%. Further, the half-maximal inhibitory concentration (IC50) in the experiment on K562 [2] worked out at 2 µg/mL (≈ 5.77 µM); in the experiment on K562 [3], 6 µg/mL (≈ 17.3 µM). In the experiment with K562 [1], `C(=C\c1ncnc2c1ncn2Cc1ccccc1)/c1ccccc1` gave an inhibition at 10 µg/mL of 93%. For `Nc1nc(/C=C/c2ccccc2)c2ncn(Cc3ccccc3)c2n1`, in the experiment on K562 [1], 10 µg/mL produced 91% inhibition. Also, the IC50 in the experiment with K562 [2] stood at 1.2 µg/mL (≈ 3.67 µM); in the experiment with K562 [3], 2 µg/mL (≈ 6.11 µM). In the experiment on K562 [1], `C(#Cc1nc(-c2ccccc2)nc2c1ncn2Cc1ccccc1)c1ccccc1` displayed an inhibition at 10 µg/mL of 100%. In addition, the IC50 stood at 1.4 µg/mL (≈ 3.62 µM) in the experiment on K562 [2] and 2.4 µg/mL (≈ 6.21 µM) with K562 [3]. For the compound `C(=C\c1nc(-c2ccccc2)nc2c1ncn2Cc1ccccc1)/c1ccccc1`, in the experiment on K562 [1], the inhibition at 10 µg/mL came out at 34%. In the experiment on K562 [1], `C=Cc1ncnc2c1ncn2Cc1ccccc1` came in with an inhibition at 10 µg/mL of 100%. The IC50 with K562 [2] amounted to 1.1 µg/mL (≈ 4.66 µM); with K562 [3] it was 2.2 µg/mL (≈ 9.31 µM).

In the experiment with K562 [1], `C(#Cc1ncnc2c1ncn2Cc1ccccc1)c1ccccc1` registered an inhibition at 10 µg/mL of 98%. Further, the IC50 was determined as 1.3 µg/mL (≈ 4.19 µM) in the experiment with K562 [2] and 6 µg/mL (≈ 19.3 µM) in the experiment with K562 [3]. `COC(=O)/C(C)=C/C#Cc1[nH]cnc2ncnc1-2`: in the experiment on K562 [1], testing at 10 µg/mL gave an inhibition of 100%. For the same compound, the IC50 in the experiment with K562 [2] turned out to be 1.6 µg/mL (≈ 6.61 µM); in the experiment with K562 [3] it was 3.2 µg/mL (≈ 13.2 µM). `C(=C\c1[nH]cnc2ncnc1-2)/c1cccs1` yielded an inhibition at 10 µg/mL in the experiment with K562 [1] of 50%. In turn, `C(#Cc1[nH]cnc2ncnc1-2)c1ccccc1` registered an inhibition at 10 µg/mL in the experiment on K562 [1] of 100%. The IC50 with K562 [2] is 0.7 µg/mL (≈ 3.18 µM); in the experiment with K562 [3], 5.9 µg/mL (≈ 26.8 µM). In the experiment with K562 [1], `C/C(=C\C#Cc1[nH]cnc2ncnc1-2)CO` had an inhibition at 10 µg/mL of 17%. Turning to `C(#Cc1ncnc2c1ncn2C1CCOCC1)c1ccccc1`, in the experiment on K562 [1], the inhibition at 10 µg/mL is 100%. Besides, the values for the IC50 in the experiment on K562 [2] and in the experiment on K562 [3] were 0.5 µg/mL (≈ 1.64 µM) and 3.2 µg/mL (≈ 10.5 µM), respectively. As to `OC[C@H]1OC(n2cnc3c(C#Cc4ccccc4)ncnc32)[C@H](O)[C@@H]1O` (stereo partly drawn), the inhibition at 10 µg/mL in the experiment on K562 [1] is 100%. For the same compound, the IC50 in the experiment with K562 [2] was found to be 0.1 µg/mL (≈ 0.284 µM); in the experiment with K562 [3] it was 0.2 µg/mL (≈ 0.568 µM). As for `OC[C@H]1OC(n2cnc3c(/C=C/c4ccccc4)ncnc32)[C@H](O)[C@@H]1O` (stereo partly drawn), in the experiment on K562 [1], the inhibition at 10 µg/mL stood at 79%. In addition, the IC50 in the experiment with K562 [2] was determined as 2 µg/mL (≈ 5.64 µM); in the experiment on K562 [3], 10 µg/mL (≈ 28.2 µM). As to `Nc1nc(F)nc2c1ncn2[C@@H]1O[C@H](CO)[C@@H](O)[C@@H]1O` [FLUDARABINE], the inhibition at 10 µg/mL in the experiment with K562 [1] turned out to be 98%. The IC50 in the experiment with K562 [2] and with K562 [3] was 0.6 µg/mL (≈ 2.1 µM) throughout. With `Sc1ncnc2nc[nH]c12` [MERCAPTOPURINE ANHYDROUS], at 10 µg/mL the inhibition in the experiment with K562 [1] was 80%. Besides, the IC50 is 0.6 µg/mL (≈ 3.94 µM) in the experiment on K562 [2] and greater than 10 µg/mL with K562 [3].
